Assay results reported in ChEMBL document CHEMBL1799970, “Dipyrimidine amines: a novel class of chemokine receptor type 4 antagonists with high specificity” (J Med Chem, 2010).
Calls of active or inactive are those of the source. The calls are words filed in the database; no cut-off is given here. Where a SMILES comes first, the peptide text is derived from it. Bridges are numbered along the chain shown (N, C = ends). [ ]: non-standard residue; d: D form. 2Nal = N[C@@H](Cc1ccc2ccccc2c1)C(=O)O; Cit = NC(=O)NCCC[C@H](N)C(=O)O

Key:
Mus musculus [1] = assay: Antiinflammatory activity in C57BL/6L mouse assessed as inhibition of carrageenan-induced paw edema at 10 mg/kg, ip administered 30 mins before carrageenan challenge measured after 76 hrs; assay type: functional; conditions: for inhibition in vivo at 10 mg/kg: route intraperitoneal
[2] = biological target: T1, C-X-C chemokine receptor type 4 (Homo sapiens, UniProt P61073); assay: Antagonist activity at CXCR4 in human MDA-MB-231 cells assessed as inhibition of CXCL12-mediated cell invasion at 100 nM by […] cell invasion assay; assay type: functional, cell-based
T1 sequence (P61073 whole entry): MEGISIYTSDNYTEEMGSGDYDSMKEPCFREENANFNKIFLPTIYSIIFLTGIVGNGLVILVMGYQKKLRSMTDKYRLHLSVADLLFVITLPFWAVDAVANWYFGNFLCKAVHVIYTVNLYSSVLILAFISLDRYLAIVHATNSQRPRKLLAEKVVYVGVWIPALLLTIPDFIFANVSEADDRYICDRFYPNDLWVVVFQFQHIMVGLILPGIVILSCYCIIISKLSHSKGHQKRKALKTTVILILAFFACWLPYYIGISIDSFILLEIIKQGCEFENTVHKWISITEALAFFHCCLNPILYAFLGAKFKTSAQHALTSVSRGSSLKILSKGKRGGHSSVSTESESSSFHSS

[3] = biological target: T1, C-X-C chemokine receptor type 4; assay: Antagonist activity at CXCR4 in human MDA-MB-231 cells assessed as inhibition of CXCL12-mediated cell invasion at 10 nM by […] cell invasion assay; assay type: functional, cell-based
[4] = biological target: T1, C-X-C chemokine receptor type 4; assay: Displacement of biotinylated-TN14003 from CXCL12 binding site of CXCR4 in human MDA-MB-231 cells assessed as concentration required to inhibit >50% using rhodamine staining; assay type: cell-based
How it was run: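 MDA-MB-231 cells preincubated with compound at 1, 10, 100, 1000 nM, fixed in 4% formaldehyde, incubated with 50 nM biotinylated peptide antagonist then streptavidin-rhodamine; EC is lowest concentration blocking >50% of binding.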

MDA-MB-231 [5] = assay: Antiangiogenic activity against human MDA-MB-231 cells xenografted in nude mouse assessed as hemoglobin level at 10 mg/kg, sc measured after 10 days by […] plug assay; assay type: functional; conditions: route subcutaneous; for inhibition in vivo at 10 mg/kg: Mus musculus, MDA-MB-231, sc, 240 h
How it was run: (§1)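 Nude mice, two s.c. flank plugs each (6 mice/group): 2×10^5 MDA-MB-231 cells in 0.5 mL growth factor-reduced Matrigel with compound mixed at 1 µM. From next day, daily s.c. dosing between plugs (10 mg/kg; peptide 300 µg/kg). Day 10 plugs excised, homogenized in water; supernatant with Drabkin's solution, 52 °C 10 min then RT 20 min, A540.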

[6] = biological target: T1, C-X-C chemokine receptor type 4; assay: Antagonist activity at human CXCR4 expressed in human U87 cells expressing CD4 assessed as inhibition of CXCL12-induced cAMP production pretreated for 15 mins before forskolin challenge by TR-FRET analysis; assay type: functional, cell-based, U-87MG ATCC
[7] = biological target: T2, C-C chemokine receptor type 3 (Homo sapiens) (UniProt P51677); assay: Antagonist activity at human CCR3 expressed in human U87 cells expressing CD4 assessed as inhibition of CCL5-induced cAMP production pretreated for 15 mins before forskolin challenge by TR-FRET analysis; assay type: functional, cell-based; conditions: U-87MG ATCC
T2 sequence (whole entry): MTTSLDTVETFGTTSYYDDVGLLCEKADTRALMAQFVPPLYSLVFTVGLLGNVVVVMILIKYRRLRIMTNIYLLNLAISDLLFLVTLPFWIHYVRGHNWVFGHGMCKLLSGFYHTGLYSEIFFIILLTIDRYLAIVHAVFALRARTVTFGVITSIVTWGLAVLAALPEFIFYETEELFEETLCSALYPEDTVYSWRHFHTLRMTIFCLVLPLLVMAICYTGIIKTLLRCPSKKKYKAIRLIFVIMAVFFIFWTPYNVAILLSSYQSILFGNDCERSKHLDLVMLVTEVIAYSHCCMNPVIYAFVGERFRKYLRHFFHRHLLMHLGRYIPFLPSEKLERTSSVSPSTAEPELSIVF
How it was run: (§2)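 U87CD4CCR3 or U87CD4CCR5 cells pretreated with compound 15 min at room temperature, then stimulated with 150 ng/mL CCL5 in presence of 5 µM forskolin; cAMP measured by TR-FRET LANCE kit.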

[8] = biological target: C-C chemokine receptor type 5 (Homo sapiens) (UniProt P51681); assay: Antagonist activity at human CCR5 expressed in human U87 cells expressing CD4 assessed as inhibition of CCL5-induced cAMP production pretreated for 15 mins before forskolin challenge by TR-FRET analysis; assay type: functional, cell-based; conditions: U-87MG ATCC; how it was run: as §2
C-C chemokine receptor type 5 (Homo sapiens), sequence (P51681 whole entry, looked up): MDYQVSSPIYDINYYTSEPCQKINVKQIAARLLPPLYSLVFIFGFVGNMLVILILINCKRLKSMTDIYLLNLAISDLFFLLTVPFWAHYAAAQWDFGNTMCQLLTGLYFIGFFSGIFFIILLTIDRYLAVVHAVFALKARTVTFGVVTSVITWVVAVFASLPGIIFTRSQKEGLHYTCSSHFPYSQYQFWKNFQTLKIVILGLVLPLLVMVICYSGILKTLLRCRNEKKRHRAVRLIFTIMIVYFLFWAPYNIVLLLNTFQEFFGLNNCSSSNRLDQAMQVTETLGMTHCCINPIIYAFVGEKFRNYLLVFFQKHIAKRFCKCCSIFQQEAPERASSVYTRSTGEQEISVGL

Mus musculus [9] = assay: Protection against bleomycin-induced lung injury in mouse assessed as decrease in interstitial structural distortion at 10 mg/kg, ip administered 1 day before bleomycin treatment and daily for 20 days by hematoxylin and eosin staining; assay type: functional, organism-based; design: dose 10 mg/kg
How it was run: (§3)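 Mice, 10/group, anesthetized with isoflurane; 4 U/kg bleomycin in 100 µL PBS instilled intratracheally. Dosing i.p. (10 mg/kg, 300 µg/kg, or saline) from 1 day before bleomycin, daily for 20 days. Lungs harvested day 20, H&E-stained sections examined microscopically.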

Mus musculus [10] = assay: Protection against bleomycin-induced lung injury in mouse assessed as decrease in alveolar structural distortion at 10 mg/kg, ip administered 1 day before bleomycin treatment and daily for 20 days by hematoxylin and eosin staining; assay type: functional, organism-based; design: dose 10 mg/kg; how it was run: as §3
Mus musculus [11] = assay: Protection against bleomycin-induced lung injury in mouse assessed as decrease in lung fibrosis at 10 mg/kg, ip administered 1 day before bleomycin treatment and daily for 20 days by hematoxylin and eosin staining; assay type: functional; design: scale not given: the % may be the effect or the level left; conditions: route intraperitoneal; how it was run: as §3
[12] = Antimetastatic activity against HGF/TGF-beta/CXCR4/MMP2 expressing human OMM 2.3 cells xenografted in nude mouse eye assessed as decrease in number of hepatic micrometastases at 10 mg/kg, ip administered 3 days after tumor implantation QD for 28 days by hematoxylin and eosin staining; assay type: functional; design: scale not given: the % may be the effect or the level left; conditions: route intraperitoneal
How it was run: (§4)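 Female nude mice, 10/group; 1×10^6 OMM2.3 cells into posterior chamber of right eye day 0. Daily i.p. dosing (10 mg/kg or 300 µg/kg in 0.1 mL 45% cyclodextrin) from day 3; vehicle controls; tumor eyes enucleated day 7. Day 28 livers formalin-fixed, H&E; micrometastases (<100 µm) counted in six central sections, averaged per section.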

[13] = Half life in iv dosed mouse; assay type: ADME, organism-based; conditions: in vivo
Mus musculus [14] = assay: Antiinflammatory activity in C57BL/6L mouse assessed as inhibition of carrageenan-induced paw edema at 300 ug/kg, ip administered 30 mins before carrageenan challenge measured after 76 hrs; assay type: functional, organism-based
MDA-MB-231 [15] = assay: Antiangiogenic activity against human MDA-MB-231 cells xenografted in nude mouse assessed as hemoglobin level at 300 ug/kg, sc measured after 10 days by […] plug assay; assay type: functional, organism-based; how it was run: as §1
Mus musculus [16] = assay: Protection against bleomycin-induced lung injury in mouse assessed as decrease in interstitial structural distortion at 300 ug/kg, ip administered 1 day before bleomycin treatment and daily for 20 days by hematoxylin and eosin staining; assay type: functional, organism-based; how it was run: as §3
Mus musculus [17] = assay: Protection against bleomycin-induced lung injury in mouse assessed as decrease in alveolar structural distortion at 300 ug/kg, ip administered 1 day before bleomycin treatment and daily for 20 days by hematoxylin and eosin staining; assay type: functional, organism-based; how it was run: as §3
Mus musculus [18] = assay: Protection against bleomycin-induced lung injury in mouse assessed as decrease in lung fibrosis at 300 ug/kg, ip administered 1 day before bleomycin treatment and daily for 20 days by hematoxylin and eosin staining; assay type: functional; design: scale not given: the % may be the effect or the level left; how it was run: as §3
[19] = Antimetastatic activity against HGF/TGF-beta/CXCR4/MMP2 expressing human OMM 2.3 cells xenografted in nude mouse eye assessed as decrease in number of hepatic micrometastases at 300 ug/kg, ip administered 3 days after tumor implantation QD for 28 days by hematoxylin and eosin staining; assay type: functional; design: scale not given: the % may be the effect or the level left; how it was run: as §4

c1ccc(NCc2ccc(CNc3ncccn3)cc2)cc1
inhibition in vivo at 10 mg/kg (Mus musculus [1]): 20%

c1ccc(NCc2ccc(CNc3ccccc3)cc2)cc1
inhibition [2]: 64%
inhibition [3]: 54%

Fc1cccc(NCc2ccc(CNc3cccc(F)n3)cc2)n1
EC [4]: 100 nM
inhibition [2]: 85%
inhibition [3]: 55%

c1cnc(NCc2ccc(CNc3ccccc3N3CCCC3)cc2)nc1
EC [4]: 100 nM
inhibition [2]: 73%
inhibition [3]: 61%

COc1nccc(NCc2ccc(CNc3ccnc(OC)n3)cc2)n1
EC [4]: 10 nM
inhibition [2]: 65%
inhibition [3]: 24%
inhibition in vivo at 10 mg/kg (MDA-MB-231 [5]): > 30%

Fc1cnc(Cl)nc1NCc1ccc(CNc2ccnc(NCCN3CCOCC3)n2)cc1
EC [4]: 1 nM
inhibition [2]: 100%
inhibition [3]: 84%
IC50 [6]: 0.8 nM
inhibition [7]: inactive
inhibition [8]: inactive
inhibition in vivo at 10 mg/kg (Mus musculus [1]): > 50%
Activity (MDA-MB-231 [5]): 70%
Activity (Mus musculus [9]): Active
Activity (Mus musculus [10]): Active
Activity (Mus musculus [11]): 55%
Activity [12]: 50%
half-life [13]: 15 min

Fc1ccc(NCc2ccc(CNc3ccc(F)cn3)cc2)nc1
EC [4]: 100 nM
inhibition [2]: 68%
inhibition [3]: 45%

Fc1ccccc1NCc1ccc(CNc2ccccc2F)cc1
EC [4]: 100 nM
inhibition [2]: 58%
inhibition [3]: 32%

Fc1ccccc1NCc1ccc(CNc2ncccn2)cc1
inhibition [2]: 62%
inhibition [3]: 41%

CCOCCN1CCN(C(=O)c2cnc(NCc3ccc(CNc4ncc(F)cn4)cc3)nc2C(F)(F)F)CC1
EC [4]: 1 nM
inhibition [2]: 95%
inhibition [3]: 34%
IC50 [6]: 5.4 nM
inhibition [7]: inactive
inhibition [8]: inactive
inhibition in vivo at 10 mg/kg (Mus musculus [1]): 20%
inhibition in vivo at 10 mg/kg (MDA-MB-231 [5]): > 30%

Clc1cccc(NCc2ccc(CNc3ncccn3)cc2)n1
EC [4]: 1 nM
inhibition [2]: 100%
inhibition [3]: 100%
inhibition in vivo at 10 mg/kg (Mus musculus [1]): > 50%
inhibition in vivo at 10 mg/kg (MDA-MB-231 [5]): > 30%

Clc1nc(Cl)nc(NCc2ccc(CNc3nc(Cl)nc(Cl)n3)cc2)n1
EC [4]: 10 nM
inhibition [2]: 82%
inhibition [3]: 61%

c1ccc(NCc2ccc(CNc3ccccn3)cc2)nc1
IC50 [6]: 1.8 nM
inhibition [7]: inactive
inhibition [8]: inactive
inhibition (Mus musculus [1]): Active

N=C(N)NCCC[C@H](NC(=O)[C@@H]1CSSC[C@H](NC(=O)[C@H](Cc2ccc3ccccc3c2)NC(=O)[C@H](CCCNC(=N)N)NC(=O)[C@@H](N)CCCNC(=N)N)C(=O)N[C@@H](Cc2ccc(O)cc2)C(=O)N[C@@H](CCCNC(N)=O)C(=O)N[C@@H](CCCCN)C(=O)N[C@H](CCCCN)C(=O)N2CCC[C@H]2C(=O)N[C@@H](Cc2ccc(O)cc2)C(=O)N[C@@H](CCCNC(=N)N)C(=O)N[C@@H](CCCNC(N)=O)C(=O)N1)C(N)=O (H-RR[2Nal]CY[Cit]K[dK]PYR[Cit]CR-NH2; disulfide 4-13)
inhibition (Mus musculus [14]): Active
inhibition (MDA-MB-231 [15]): Active
Activity (Mus musculus [16]): Active
Activity (Mus musculus [17]): Active
Activity (Mus musculus [18]): 85%
Activity [19]: 50%

Fc1cnc(NCc2ccc(CNc3nccc(C(F)(F)F)n3)cc2)nc1
EC [4]: 1 nM
inhibition [2]: 93%
inhibition [3]: 73%
inhibition in vivo at 10 mg/kg (Mus musculus [1]): 20%
inhibition in vivo at 10 mg/kg (MDA-MB-231 [5]): > 30%

Fc1nccc(NCc2ccc(CNc3ccnc(F)n3)cc2)n1
EC [4]: 1 nM
inhibition [2]: 81%
inhibition [3]: 65%

c1cnc(NCc2ccc(CNc3ccc(N4CCCC4)cc3)cc2)nc1
EC [4]: 1 nM
inhibition [2]: 82%
inhibition [3]: 57%

c1cnc(NCc2ccc(CNc3cccc(N4CCCC4)c3)cc2)nc1
EC [4]: 10 nM
inhibition [2]: 78%
inhibition [3]: 41%

Clc1ccc(NCc2ccc(CNc3ncccn3)cc2)nc1
EC [4]: 10 nM
inhibition [2]: 100%
inhibition [3]: 82%
inhibition in vivo at 10 mg/kg (Mus musculus [1]): 20%

COc1ncc(F)c(NCc2ccc(CNc3nc(OC)ncc3F)cc2)n1
EC [4]: 1 nM
inhibition [2]: 100%
inhibition [3]: 77%
inhibition in vivo at 10 mg/kg (Mus musculus [1]): 20%

c1ccc(NCc2ccc(CNc3ncccn3)cc2)nc1
EC [4]: 100 nM
inhibition [2]: 64%
inhibition [3]: 58%

Fc1cccc(NCc2ccc(CNc3ncccn3)cc2)n1
inhibition [2]: 80%
inhibition [3]: 53%
inhibition in vivo at 10 mg/kg (Mus musculus [1]): > 50%
inhibition in vivo at 10 mg/kg (MDA-MB-231 [5]): > 30%

Fc1cnc(NCc2ccc(CNc3ncc(F)cn3)cc2)nc1
EC [4]: 1 nM
inhibition [2]: 75%
inhibition [3]: 75%
